Experimental findings from ChEMBL document CHEMBL3621132, “Discovery of diazepane amide DORAs and 2-SORAs enabled by exploration of isosteric quinazoline replacements” (Bioorg Med Chem Lett, 2015) are described below.

Structures are written as SMILES.

One data set concerns the target T1, Orexin receptor type 2 (Homo sapiens, UniProt O43614).
T1 sequence (O43614 whole entry): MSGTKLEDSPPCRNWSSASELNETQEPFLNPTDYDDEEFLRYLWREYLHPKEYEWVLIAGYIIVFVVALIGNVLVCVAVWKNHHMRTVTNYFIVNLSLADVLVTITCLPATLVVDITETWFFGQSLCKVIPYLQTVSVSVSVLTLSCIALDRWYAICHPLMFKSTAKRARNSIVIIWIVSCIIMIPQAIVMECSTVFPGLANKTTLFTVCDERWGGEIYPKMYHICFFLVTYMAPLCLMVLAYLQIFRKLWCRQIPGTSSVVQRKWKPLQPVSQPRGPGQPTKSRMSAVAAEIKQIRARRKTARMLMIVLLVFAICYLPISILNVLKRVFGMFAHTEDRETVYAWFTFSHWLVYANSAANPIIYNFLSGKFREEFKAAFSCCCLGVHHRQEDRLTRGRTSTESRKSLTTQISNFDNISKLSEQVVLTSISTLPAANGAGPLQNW
The experiment in a line: Antagonist activity at human orexin 2 receptor expressed in CHO cells assessed as inhibition of orexin-A-induced intracellular calcium level after 60 mins by FLIPR assay. The data set is classed as functional, cell-based.

Data set [1] addresses Orexin receptor type 2 (Homo sapiens) (UniProt O43614). Briefly: Antagonist activity at human orexin 2 receptor expressed in CHO cells assessed as inhibition of orexin-A-induced intracellular calcium level after 60 mins by FLIPR assay. The settings on record: 1 h.
Data set [2] shares this target. Briefly: Binding affinity to human orexin 2 receptor expressed in CHO cells after 3 hrs by radioligand binding assay.
Data set [3] deals with Orexin receptor type 1 (Homo sapiens) (UniProt O43613). Briefly: Binding affinity to human orexin 1 receptor expressed in CHO cells after 3 hrs by radioligand binding assay.
Data set [4] can be described thus: Clearance in dog at 0.125 mg/kg, iv. The data set is classed as ADME, organism-based, Canis lupus familiaris. The note with it: in vivo. Put shortly:
(§1)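 Intravenous PK in rat (2 mg/kg) and dog (0.125 or 0.5 mg/kg), vehicle 100% DMSO, n = 2. Clearance, Vdss and half-life were determined.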

Data set [5] can be described thus: Plasma protein binding in human. The format is ADME, cell-free. The note with it: read-out: PPB (converted).
The nature of data set [6]: AUC in dog at 3 mg/kg, po. The format is ADME, organism-based, Canis lupus familiaris. The settings on record: in vivo.
Data set [7] is described as follows: AUC in rat at 10 mg/kg, po. The data set is classed as ADME, organism-based. The settings on record: in vivo.
Data set [8] is described as follows: Oral bioavailability in rat at 10 mg/kg. The settings on record: in vivo. The format is ADME, organism-based. Put shortly:
(§2)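 Rats were dosed orally at 10 mg/kg in 100% PEG200 (n = 2), as the free base or the hydrochloride salt. AUC, Tmax, Cmax and bioavailability (F) were derived from plasma levels.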

A short description of data set [9]: Volume of distribution at steady state in dog at 0.5 mg/kg, iv. The data set is classed as ADME, organism-based, Canis lupus familiaris. The settings on record: in vivo, read-out: Vdss. Put shortly: as §1
Data set [10] is described as follows: Plasma protein binding in dog. The data set is classed as ADME, cell-free, Canis lupus familiaris. The note with it: read-out: PPB (converted).
A short description of data set [11]: Volume of distribution at steady state in rat at 2 mg/kg, iv. The format is ADME, organism-based. The settings on record: in vivo, read-out: Vdss. Put shortly:
as §1

Data set [12] can be described thus: Cmax in dog at 3 mg/kg, po. Set-up: dose 3 mg/kg, route oral. The note with it: in vivo. The data set is classed as ADME, organism-based, Canis lupus familiaris. A digest of the protocol: (§3)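 Oral dosing in dogs at 3 mg/kg as the free base in 20% Vitamin E TPGS in water (n = 2). AUC, Tmax, Cmax and oral bioavailability were determined from plasma.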
A short description of data set [13]: Half life in dog at 0.5 mg/kg, iv. The data set is classed as ADME, organism-based, Canis lupus familiaris. The note with it: in vivo. A digest of the protocol: as §1
Data set [14] can be described thus: Half life in rat at 2 mg/kg, iv. The data set is classed as ADME, organism-based. The settings on record: in vivo. A digest of the protocol:
as §1

The nature of data set [15]: Tmax in dog at 3 mg/kg, po. The data set is classed as ADME, organism-based, Canis lupus familiaris. The note with it: in vivo. Put shortly: as §3
Data set [16] deals with P-glycoprotein. Briefly: Permeability of the compound assessed as human p-glycoprotein-mediated permeability ratio from basolateral to apical direction. The data set is classed as ADME. The note with it: not told.
Data set [17] can be described thus: Oral bioavailability in dog at 3 mg/kg. The data set is classed as ADME, organism-based, Canis lupus familiaris. The settings on record: in vivo. A digest of the protocol: as §3
A short description of data set [18]: Cmax in mouse at 300 mg/kg, po. The note with it: in vivo. The data set is classed as ADME, organism-based. Set-up: dose 300 mg/kg, route oral. A digest of the protocol:
(§4)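 Mice were dosed orally at 300 mg/kg as the free base in 20% Vitamin E TPGS in water, during the active phase of the sleep study. Cmax and Tmax were taken from plasma.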

Data set [19] can be described thus: Tmax in mouse at 300 mg/kg, po. The format is ADME, organism-based. The note with it: in vivo. A digest of the protocol: as §4
Data set [20] can be described thus: Clearance in dog at 0.5 mg/kg, iv. The format is ADME, organism-based, Canis lupus familiaris. The settings on record: in vivo. A digest of the protocol: as §1
Data set [21] in a line: Plasma protein binding in rat. The settings on record: read-out: PPB (converted). The format is ADME, cell-free.
A short description of data set [22]: Tmax in rat at 10 mg/kg, po. The format is ADME, organism-based. The settings on record: in vivo. A digest of the protocol:
as §2

The test system of data set [23] is P-glycoprotein. Briefly: Permeability of the compound assessed as rat p-glycoprotein-mediated permeability ratio from basolateral to apical direction. The data set is classed as ADME. The settings on record: not told.
Data set [24] in a line: Cmax in rat at 10 mg/kg, po. The format is ADME, organism-based. Set-up: dose 10 mg/kg, route oral. The note with it: in vivo. A digest of the protocol: as §2
Data set [25] can be described thus: Clearance in rat at 2 mg/kg, iv. The data set is classed as ADME, organism-based. The note with it: in vivo. A digest of the protocol: as §1
Data set [26] is described as follows: Lipophilicity, log D of the compound by HPLC analysis. The format is physicochemical.
Data set [27] is described as follows: Apparent permeability of the compound assessed […] by cell based assay. The format is physicochemical.

`Cc1ncc(C(F)(F)F)c(N2CC[C@@H](C)N(C(=O)c3ccccc3-n3nccn3)CC2)n1`: the IC50 (at Orexin receptor type 2; in [1]) was 88 nM throughout. Besides, the results for the Ki in data set [2] and in data set [3] were 31 nM and 4200 nM, respectively.

In the case of `Cc1ccc(-n2nccn2)c(C(=O)N2CCN(c3ncc(C(F)(F)F)c(Cl)n3)CC[C@H]2C)c1`, the clearance in data set [4] was 15 mL/min/kg. Further, the IC50 (at Orexin receptor type 2; in data set [1]) was 140 nM throughout. For the same compound, the Ki amounted to 0.6 nM in [2] and 0.7 nM in data set [3].

Regarding `COc1nc(N2CC[C@@H](C)N(C(=O)c3ccccc3-n3nccn3)CC2)ncc1C(F)(F)F`, the clearance in data set [4] is 3 mL/min/kg. In addition, the IC50 (on Orexin receptor type 2; in data set [1]) was 21 nM in each case. Also, the values for the Ki in [2] and in data set [3] were 0.7 nM and 6.3 nM, respectively.

Consider `C[C@@H]1CCN(c2nc(Cl)ncc2Cl)CCN1C(=O)c1ccccc1-n1nccn1`, for which the IC50 at Orexin receptor type 2 worked out at 25 nM. The Ki was 1.1 nM in data set [2] and 850 nM in data set [3].

As for `Cc1ncc(Cl)c(N2CC[C@@H](C)N(C(=O)c3ccccc3-n3nccn3)CC2)n1`, the fraction unbound was 0.05 in data set [5], 0.05 in data set [10] and 0.12 in data set [21]. For the same compound, the AUC amounted to 1.8 µM·h in data set [6] and 1.2 µM·h in [7]. Further, the bioavailability turned out to be 35% in data set [8] and 19% in [17]. Also, the Vd in data set [9] worked out at 0.8 L/kg; in data set [11] it was 7 L/kg. For the same compound, the results for the Cmax in data set [12], in data set [18] and in data set [24] were 1300 nM, 18 µM and 900 nM, respectively. Further, the half-life in data set [13] was 54 min; in data set [14] it was 192 min. For the same compound, the Tmax in data set [15] came out at 24 min; in [19], 1 h; in data set [22] it was 24 min. For the same compound, the efflux ratio in the data set on P-glycoprotein [16] came to 0.7; in the data set on P-glycoprotein [23], 1.5. For the same compound, the 50% inhibitory concentration (IC50) on Orexin receptor type 2 amounted to 48 nM. The clearance came out at 15 mL/min/kg in data set [20] and 118 mL/min/kg in data set [25]. Besides, the Ki turned out to be 3.6 nM in data set [2] and 1800 nM in data set [3]. Moreover, in data set [26], the logD turned out to be 2.8. In addition, the Papp in [27] was determined as 34 ×10⁻⁶ cm/s.

For the compound `Cc1ccc(-n2nccn2)c(C(=O)N2CCN(c3ncc(C(F)(F)F)c(C)n3)CC[C@H]2C)c1`, in [4], the clearance is 10 mL/min/kg. The IC50 at Orexin receptor type 2 was found to be 85 nM. Also, the Ki in data set [2] came out at 0.5 nM; in data set [3] it was 1.6 nM.

In the case of `COc1nc(N2CC[C@@H](C)N(C(=O)c3cc(C)ccc3-n3nccn3)CC2)ncc1C`, the IC50 (on Orexin receptor type 2; in [1]) was 31 nM in each case. For the same compound, the Ki in [2] worked out at 0.6 nM; in [3], 14 nM.

Compound `Cc1ccc(-n2nccn2)c(C(=O)N2CCN(c3ncc(C)c(Cl)n3)CC[C@H]2C)c1` came in with a clearance in data set [4] of 8 mL/min/kg. Also, the IC50 (at Orexin receptor type 2; in data set [1]) was 28 nM each time. Also, the Ki in data set [2] came out at 0.4 nM; in [3], 3.9 nM.

Regarding `C[C@@H]1CCN(c2nc(Cl)ncc2C(F)(F)F)CCN1C(=O)c1ccccc1-n1nccn1`, the IC50 (at Orexin receptor type 2; in data set [1]) was 72 nM throughout. This compound also returned a Ki in data set [3] of 1100 nM.
